Assay [1] is described as follows: Inhibition of Yersinia sp. PKA. The method, boiled down: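 YpkA kinase activity measured by radiological assay with enzyme at 0.15 μM; IC50 values determined from this assay.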
Assay [2] can be described thus: Inhibition of MAPK. Set-up: species or system Homo sapiens.
The target in a further assay is Protein kinase C (PKC). Briefly: Inhibition of PKC. Set-up: species or system Homo sapiens.

SMILES strings stand for the structures. pIC50: −log10 of the molar value. Where only a bound is given, the exact number is not on record here.

What is called pIC50 is −log10 of the IC50, conventionally taken in molar units. As usually defined, the IC50 is the point on the concentration scale where inhibition reaches its midpoint. Low readings indicate greater potency in that assay, high ones weaker potency in that assay.

Turning to `C=CCN1C(=O)NC(=O)/C(=C/c2ccc(-c3cc([N+](=O)[O-])ccc3Cl)o2)C1=O`, the negative logarithm of the IC50 (pIC50) is 5.01 in assay [1] and 4.26 in assay [2]. In addition, the concentration for half-maximal inhibition (IC50) against Protein kinase C (PKC) was determined as 205.16 µM.
For `O=C1Nc2ccc(Br)cc2/C1=C1/SC(=S)N(c2cccc(Cl)c2)C1=O` the same measures were 5.74, 5.61 and greater than 200 µM.
In the same order, the values of `O=C1c2ccccc2C(=O)c2cc(S(=O)(=O)Nc3cccc([N+](=O)[O-])c3)ccc21` are 4.70, less than 3.70 and 165 µM.
In the same order, the values of `O=C1NC(=O)C(=Cc2ccc(Sc3ccc(Cl)cc3)c([N+](=O)[O-])c2)C(=O)N1` are 5.23, 4.20 and greater than 200 µM.

The values are drawn from ChEMBL document CHEMBL1148749, “Targeting plague virulence factors: a combined machine learning method and multiple conformational virtual screening for the discovery of Yersinia protein kinase A inhibitors” (J Med Chem, 2007).
